Laboratory results published in ChEMBL document CHEMBL1145523, “Genetic targeting of the kinase activity of the Met receptor in cancer cells” (Proc Natl Acad Sci U S A, 2007).
Activity calls are given as the source filed them.

Columns and labels:
[1] = tested on: DLD-1; assay: Inhibition of human MSK phosphorylation in DLD1 cells at 2.5 uM; assay type: cell-based
Procedure, shortened: (§1)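 Parental or MET-KD DLD1 cells held 16 h with or without 2.5 μM inhibitor, then lysed. Phosphorylation read on a human phospho-MAPK antibody array following the kit instructions. Dot signals quantified by densitometry and normalized to untreated WT DLD1 cells (set to 1). Significance by two-tailed Student's t test against WT untreated cells.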

[2] = target: T1, c-Jun N-terminal kinase, JNK (Homo sapiens) (UniProt P45983+P53779+P45984); assay: Inhibition of human JNK phosphorylation in DLD1 cells at 2.5 uM; assay type: cell-based; settings: DLD-1; procedure, shortened: as §1
[3] = target: Mitogen-activated protein kinase 14 (Homo sapiens) (UniProt Q16539); assay: Inhibition of human p38-alpha phosphorylation in DLD1 cells at 2.5 uM; assay type: cell-based; settings: DLD-1; procedure, shortened: as §1
Mitogen-activated protein kinase 14 (Homo sapiens), sequence (Q16539 whole entry): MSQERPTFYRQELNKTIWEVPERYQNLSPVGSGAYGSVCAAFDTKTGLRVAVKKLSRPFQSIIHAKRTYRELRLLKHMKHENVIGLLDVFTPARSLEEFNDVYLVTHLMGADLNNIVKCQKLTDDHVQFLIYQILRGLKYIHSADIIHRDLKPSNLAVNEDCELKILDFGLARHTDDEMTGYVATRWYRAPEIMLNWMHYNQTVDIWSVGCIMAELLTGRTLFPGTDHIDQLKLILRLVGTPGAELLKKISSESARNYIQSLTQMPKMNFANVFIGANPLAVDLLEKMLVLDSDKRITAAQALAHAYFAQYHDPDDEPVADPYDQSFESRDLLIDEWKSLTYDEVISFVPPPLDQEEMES

[4] = tested on: DLD-1; assay: Reduction of proliferation in human DLD1 cells at 2.5 uM by ATP-based assay; assay type: functional, cell-based
Procedure, shortened: (§2)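 Parental DLD1 and two independent MET-KD clones seeded at equal density in 96-well plates and given 2.5 μM inhibitor. Cell number measured as ATP-based luminescence (RLU). Mean of triplicates ± SD.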

[5] = tested on: DLD-1; assay: Inhibition of human p70s6K phosphorylation in DLD1 cells at 2.5 uM; assay type: cell-based; procedure, shortened: as §1
[6] = tested on: DLD1 KD; assay: Inhibition of human p70s6K phosphorylation in DLD1 KD cells carrying inactive MET kinase at 2.5 uM; assay type: cell-based; procedure, shortened: as §1
[7] = tested on: DLD1 KD; assay: Inhibition of human MSK phosphorylation in DLD1 KD cells carrying inactive MET kinase at 2.5 uM; assay type: cell-based; procedure, shortened: as §1
[8] = tested on: DLD-1; assay: Reduction of proliferation in human DLD1 KD2 cell carrying inactive MET kinase at 2.5 uM by ATP-based assay; assay type: functional; procedure, shortened: as §2
[9] = target: T1, c-Jun N-terminal kinase, JNK (Homo sapiens); assay: Inhibition of human JNK phosphorylation in DLD1 KD cells carrying kinase inactive MET at 2.5 uM; assay type: cell-based; procedure, shortened: as §1
[10] = tested on: DLD-1; assay: Reduction of proliferation in human DLD1 KD1 cell carrying inactive MET kinase at 2.5 uM by ATP-based assay; assay type: functional; procedure, shortened: as §2
[11] = target: Mitogen-activated protein kinase 14 (Homo sapiens) (UniProt Q16539); assay: Inhibition of human p38-alpha phosphorylation in DLD1 KD cells carrying inactive MET kinase at 2.5 uM; assay type: cell-based; procedure, shortened: as §1

Measured: Activity

Cc1[nH]c(/C=C2\C(=O)Nc3ccc(S(=O)(=O)N(C)c4cccc(Cl)c4)cc32)c(C)c1C(=O)N1CCN(C)CC1
active: all assays above
